Rows were chosen to be rich in hits. Some 0.6% of all compounds tested hit in one or more screens of this group.
DDE Tn7 FP inh – inhibitors of Tn7 peptide binding to fibrin DD(E), primary screen, biochemical, fluorescence polarization, human fibrin, Tn7 probe; FP displacement of FITC-Tn7 peptide from fibrin DD(E); 0% = median of compound wells per plate; inhibition, % at 8.3 µM; 0.13% of 370,000 active; AID 720508, 2013;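 active means inhibition above the mean of compounds falling within the control limits plus 3 SD of them, cut at about 14% in these data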
Target sequence (P02675 whole entry, looked up): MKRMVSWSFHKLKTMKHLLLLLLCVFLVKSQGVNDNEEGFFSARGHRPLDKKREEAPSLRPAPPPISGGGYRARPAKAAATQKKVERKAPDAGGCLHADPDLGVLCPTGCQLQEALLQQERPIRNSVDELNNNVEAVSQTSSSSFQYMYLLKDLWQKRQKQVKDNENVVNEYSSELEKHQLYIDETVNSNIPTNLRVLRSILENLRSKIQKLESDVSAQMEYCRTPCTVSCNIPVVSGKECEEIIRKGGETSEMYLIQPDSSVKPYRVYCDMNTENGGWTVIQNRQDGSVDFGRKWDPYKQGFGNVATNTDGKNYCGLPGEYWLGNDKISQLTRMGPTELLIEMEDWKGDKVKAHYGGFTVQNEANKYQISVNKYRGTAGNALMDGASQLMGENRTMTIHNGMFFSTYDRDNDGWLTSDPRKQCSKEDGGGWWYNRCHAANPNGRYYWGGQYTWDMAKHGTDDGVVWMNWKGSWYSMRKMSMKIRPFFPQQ
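Assay system: Human fibrin DD(E) protein | Medium: Tris buffer with calcium and detergent, pH 7.8 | Reagent: 0.1 µM fluorescent Tn7 | Compound dosing: Single point at 8.3 µM | Times: 10 min preincubation, 3 h with tracer, room temperature | Detection: Fluorescence polarization of the labelled Tn7 tracer | Controls: Aha-Tn7 high control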
Rtt109 HAT inh – inhibitors of C. albicans Rtt109/Vps75 HAT, primary screen, biochemical, ThioGlo CoA-SH fluorescence, plate reader; purified Rtt109/Vps75, 4 h; inhibition, % at 34.9 µM; 0.16% of 330,000 active; AID 540336, 2011;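 active means inhibition of at least 50% in every replicate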
LANA DNA inh – inhibitors of KSHV C-LANA binding to DNA, primary screen, biochemical, fluorescence polarization, FAM-LBS DNA, MBP-C-LANA, single point; 0.078% of 340,000 active; AID 504423, 2011; inhibition, % at 9 µM;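 active means highest replicate inhibition at or above 60% at 9 µM, even if other replicates fall short; inactive means all replicates below 60% inhibition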
Keap1 Nrf2 FP – Keap1-Nrf2 protein-protein interaction inhibitors, primary screen, biochemical, fluorescence polarization, single point; Kelch-like ECH-associated protein 1 (Homo sapiens), Q14145; Keap1 Kelch-Nrf2 peptide fluorescence polarization, 1536-well; inhibition, % at 9.4 µM; 0.15% of 340,000 active; in the data active means inhibition above about 12%;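 further: human Keap1 Kelch domain with fluorescein labeled Nrf2 9mer peptide probe; higher means more block of Keap1 binding to Nrf2 peptide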
DDE Tn6 FP inh – inhibitors of Tn6 peptide binding to fibrin DD(E), primary screen, biochemical, fluorescence polarization, human fibrin, Tn6 probe; 0.21% of 370,000 active; Fibrin DD(E) TRITC-Tn6 fluorescence polarization displacement; inhibition, % at 8.3 µM;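 active means inhibition above a per-campaign cutoff: mean of compounds within control limits plus 3 SD, cut at about 15% in these data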
A number is an active result.

For O=C(Nc1ccc(C(F)(F)F)cc1)OC1CCC12CCCCC2 (stereo unspecified) the results were DDE Tn7 FP inh inactive and DDE Tn6 FP inh inactive.
Screening CCOc1cccc(CNc2ccc(O)cc2)c1OCc1ccccc1Cl returned DDE Tn7 FP inh inactive, Rtt109 HAT inh inactive, LANA DNA inh inactive, Keap1 Nrf2 FP inactive and DDE Tn6 FP inh 16.
For COc1cc(OC)c(NC(=O)CN(C)S(=O)(=O)c2ccc(-c3ccc(=O)[nH]n3)s2)cc1Cl the results were DDE Tn7 FP inh inactive, Rtt109 HAT inh 52, LANA DNA inh inactive, Keap1 Nrf2 FP inactive and DDE Tn6 FP inh inactive.
Screening C/C=C/n1ccnc1CC(O)(c1ccccc1)c1ccc(C)cc1 (stereo unspecified) returned DDE Tn7 FP inh inactive, Rtt109 HAT inh 60.1, LANA DNA inh inactive, Keap1 Nrf2 FP inactive and DDE Tn6 FP inh inactive.
`Cc1cc(NC(=O)COC(=O)CNC(=O)c2cccs2)c([N+](=O)[O-])cc1C` gave DDE Tn7 FP inh inactive, Rtt109 HAT inh inactive, LANA DNA inh inactive, Keap1 Nrf2 FP inactive and DDE Tn6 FP inh inactive.
O=C(O)c1cc(O)c2c(c1)C(=O)c1cccc(O)c1C2=O was read as DDE Tn7 FP inh inactive, Rtt109 HAT inh inactive, LANA DNA inh inactive, Keap1 Nrf2 FP inactive and DDE Tn6 FP inh 30.
For COc1cccc(OCc2cc(/C=N/Nc3ccc(C(=O)O)cc3)ccc2OC)c1 the results were DDE Tn7 FP inh inactive, Rtt109 HAT inh 50, LANA DNA inh inactive, Keap1 Nrf2 FP inactive and DDE Tn6 FP inh inactive.
For O=c1c2ccccc2sn1-c1ccccc1F the results were DDE Tn7 FP inh inactive and DDE Tn6 FP inh inactive.
Screening Cc1ccc(C#N)c(SCc2nnc(-c3ccc(Cl)cc3)o2)n1 returned DDE Tn7 FP inh inactive, Rtt109 HAT inh 58, LANA DNA inh inactive, Keap1 Nrf2 FP inactive and DDE Tn6 FP inh inactive.
Cc1ccc(Cn2c(=O)c3ccccc3n3c(CCC(=O)NCCN4CCOCC4)nnc23)cc1 was read as Rtt109 HAT inh inactive, LANA DNA inh inactive and Keap1 Nrf2 FP inactive.
Screening COCc1ccc(CN2CCC(n3nccc3NC(=O)C(OC)c3ccccc3)CC2)o1 (stereo unspecified) returned DDE Tn7 FP inh inactive, Rtt109 HAT inh 59, LANA DNA inh inactive, Keap1 Nrf2 FP inactive and DDE Tn6 FP inh inactive.
For Cc1ccc(N(C)c2nc(N)nc(N)c2N=O)cc1 the results were DDE Tn7 FP inh inactive and DDE Tn6 FP inh 57.5.
`COCc1cc(C)c(C#N)c(=S)[nH]1` gave Rtt109 HAT inh 80, LANA DNA inh inactive and Keap1 Nrf2 FP inactive.
Screening CN(Cc1ccccc1)C(=O)OCc1cn(Cc2ccccc2C(F)(F)F)nn1 returned DDE Tn7 FP inh inactive and DDE Tn6 FP inh inactive.
Screening Cc1cc(-c2n[nH]c(=S)n2N=Cc2cc(Br)ccc2F)n[nH]1 returned DDE Tn7 FP inh inactive and DDE Tn6 FP inh inactive.
Cc1ccc(Cn2cc(CN(C(C)(C)C)S(=O)(=O)c3ccccc3Br)nn2)cc1 was read as DDE Tn7 FP inh inactive and DDE Tn6 FP inh inactive.
O=C1CCC(=O)N1c1ccc(-c2nc3ccccc3s2)cc1 was read as DDE Tn7 FP inh inactive, Rtt109 HAT inh 52, LANA DNA inh inactive, Keap1 Nrf2 FP inactive and DDE Tn6 FP inh inactive.
Screening Cc1nn(CC(=O)NCc2cccnc2)c(C)c1[N+](=O)[O-] returned DDE Tn7 FP inh inactive, Rtt109 HAT inh 68, LANA DNA inh inactive, Keap1 Nrf2 FP inactive and DDE Tn6 FP inh inactive.
Screening CCc1sc(C(=O)Nc2cccc(C(C)=O)c2)cc1C returned DDE Tn7 FP inh inactive, Rtt109 HAT inh 52, LANA DNA inh inactive, Keap1 Nrf2 FP inactive and DDE Tn6 FP inh inactive.
For COc1cccc(CNC(=O)c2ccc(S(=O)(=O)N3CCOCC3)cc2)c1 the results were DDE Tn7 FP inh inactive, Rtt109 HAT inh inactive, LANA DNA inh inactive, Keap1 Nrf2 FP inactive and DDE Tn6 FP inh inactive.
`COc1ccc(CC(=O)N2CCN(C(=O)Cc3ccc(OC)c(OC)c3)CC2)cc1OC` gave DDE Tn7 FP inh inactive and DDE Tn6 FP inh inactive.
Screening CCN1CCN(S(=O)(=O)c2ccc(Cl)c(C(=O)NC3CCCCC3)c2)CC1 returned DDE Tn7 FP inh inactive, Rtt109 HAT inh inactive, LANA DNA inh inactive, Keap1 Nrf2 FP inactive and DDE Tn6 FP inh inactive.
`COP(=O)(O)[C@@H](CC(C)C)NC(=O)OCc1ccccc1` gave DDE Tn7 FP inh inactive and DDE Tn6 FP inh inactive.
`CC(C)(C)c1ccc(C(=O)CC(Sc2ccc(Cl)cc2)C(=O)O)cc1` (stereo unspecified) gave DDE Tn7 FP inh inactive, Rtt109 HAT inh 126, LANA DNA inh inactive, Keap1 Nrf2 FP inactive and DDE Tn6 FP inh inactive.
For CCCCCCCCCCCCCCCC[N+](C)(C)CC the results were DDE Tn7 FP inh inactive, Rtt109 HAT inh 74, LANA DNA inh inactive, Keap1 Nrf2 FP inactive and DDE Tn6 FP inh inactive.
For COc1cc2nc(NCCCN3CCN(C)CC3)n3nc(-c4ccccc4)nc3c2cc1OC the results were DDE Tn7 FP inh inactive, Rtt109 HAT inh 82, LANA DNA inh inactive, Keap1 Nrf2 FP inactive and DDE Tn6 FP inh inactive.
Cc1cc(S(=O)(=O)Cc2noc(-c3c(C)noc3C)n2)c(C)cc1Cl was read as DDE Tn7 FP inh inactive, Rtt109 HAT inh inactive, LANA DNA inh inactive, Keap1 Nrf2 FP inactive and DDE Tn6 FP inh inactive.
For CCCCS(=O)(=O)/C=C\C=C/S(=O)(=O)CCCC the results were Rtt109 HAT inh 149.0, LANA DNA inh inactive and Keap1 Nrf2 FP inactive.
Fc1ccc(C2=CC(c3cccs3)n3nnnc3N2)cc1 (stereo unspecified) was read as DDE Tn7 FP inh inactive, Rtt109 HAT inh inactive, LANA DNA inh inactive, Keap1 Nrf2 FP inactive and DDE Tn6 FP inh inactive.
Cc1cc(C)c(C#N)c(SCc2nnc(-c3ccccc3)o2)n1 was read as DDE Tn7 FP inh inactive, Rtt109 HAT inh inactive, LANA DNA inh inactive, Keap1 Nrf2 FP inactive and DDE Tn6 FP inh inactive.
For CCOC(=O)[C@]12CCCCC/C=C\1N(Cc1ccc(OC)cc1)C(=O)[C@H]2CC(=O)NCCc1ccccc1OC the results were DDE Tn7 FP inh inactive and DDE Tn6 FP inh inactive.
For N#C/C(=C\c1ccc(O)c(O)c1)C(=O)c1ccc(O)c(O)c1 the results were DDE Tn7 FP inh inactive, Rtt109 HAT inh inactive, LANA DNA inh 69, Keap1 Nrf2 FP inactive and DDE Tn6 FP inh inactive.
`CCCCN(C/C=C/c1ccccc1OC)Cc1ccccc1` gave DDE Tn7 FP inh inactive, Rtt109 HAT inh 64.1, LANA DNA inh inactive, Keap1 Nrf2 FP inactive and DDE Tn6 FP inh inactive.
Screening CC(C)[C@H](NC(=O)OCc1ccccc1)C(=O)OCC(=O)NC1(C#N)CCCC1 returned DDE Tn7 FP inh 15, Rtt109 HAT inh inactive, LANA DNA inh inactive, Keap1 Nrf2 FP inactive and DDE Tn6 FP inh inactive.
